Inhibition of growth data for 1 molecule are collected here from ChEMBL document CHEMBL4152263, “Novel anticancer hybrids from diazen-1-ium-1,2-diolate nitric oxide donor and ROS inducer plumbagin: Design, synthesis and biological evaluations” (Eur J Med Chem, 2018).

Holding throughout (format): functional
One assay relates to A549. As to the kind of experiment: Cytotoxicity against human A549 cells assessed as growth inhibition at 40 uM after 48 hrs by MTT assay relative to control. To be noted: A549, 48 h, read-out: GI. The method in brief: (§1)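 Single-concentration MTT screen. Cells were seeded, allowed to adhere for 24 h, and exposed to compound for 48 h. MTT (5 mg/mL) was added for the last 4 h, then DMSO, with absorbance read at 570 nm. Result is inhibition rate (%) at the stated concentration; mean of three independent experiments.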
On the technique in general: Tetrazolium dyes change colour on reduction, which living cells bring about.

The test system of a further assay is MDA-MB-231. Description: Cytotoxicity against human MDA-MB-231 cells assessed as growth inhibition at 40 uM after 48 hrs by MTT assay relative to control. The note with it: MDA-MB-231, 48 h, read-out: GI. The method in brief:
as §1

The next assay deals with HepG2. Description: Cytotoxicity against human HepG2 cells assessed as growth inhibition at 40 uM after 48 hrs by MTT assay relative to control. The note with it: HepG2, 48 h, read-out: GI. The method in brief:
as §1

Turning to `CC1=C(CCC(=O)O)C(=O)c2c(O)cccc2C1=O`, the figures for the inhibition of growth at 40 µM in the assay on A549, in the assay on MDA-MB-231 and with HepG2 were 12.3%, 8.7% and 25.3%, respectively.
